Activity calls are given as the source filed them. The calls are words filed in the database; no cut-off is given here.
Tests used:
[1] = molecular target: Gamma-secretase; assay: Modulation of gamma secretase in HEK293 cells transfected with human APP with Swedish and London familial AD mutation assessed as reduction in Abeta42 levels incubated for 5 hrs by sandwich immuno-assay; assay type: cell-based
[2] = test system: HEK293; assay: Effect on total Abeta40 levels in HEK293 cells transfected with human APP with Swedish and London familial AD mutation incubated for 5 hrs by sandwich immuno-assay; assay type: functional, cell-based; settings: HEK293, 5 h
[3] = Selectivity index, ratio of IC50 for effect on total Abeta40 levels in HEK293 cells transfected with human APP with Swedish and London familial AD mutation incubated for 5 hrs by sandwich immuno-assay to IC50 for modulation of gamma secretase in HEK293 cells transfected with human APP with Swedish and London familial AD mutation assessed as reduction in Abeta42 levels incubated for 5 hrs by sandwich immuno-assay
[4] = test system: rat MDR1A (P-glycoprotein); assay: Efflux ratio in pig LLC-PK1 cells transfected with rat MDR1A; assay type: ADME, cell-based, Sus scrofa
In short: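 Rat P-gp efflux measured in LLC-PK1 cells transfected with rat MDR1A. Reported as the ratio of B-to-A over A-to-B transport.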

[5] = test system: Rattus norvegicus; assay: Reduction of Abeta42 protein level in CD rat at 30 mg/kg, po measured after 3 hrs relative to control; assay type: functional; design: scale not given: the % may be the effect or the level left
In short: (§1)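 Male CD rats given a single oral dose (1-30 mg/kg). CSF Aβ42 measured 3 h after the dose and expressed as reduction relative to control levels. In the dose-response study, geometric means are of 29 animals (3 and 10 mg/kg groups) and 10 animals (30 mg/kg group).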

[6] = Drug level in brain of CD rat at 10 mg/kg, po measured after 3 hrs; assay type: ADME, organism-based; settings: read-out: Drug uptake
In short: (§2)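 Male CD rats dosed orally at 3, 10 or 30 mg/kg. Total drug concentrations measured in plasma and brain 3 h after the dose. Values are geometric means of 10 (3 mg/kg), 15 (10 mg/kg) and 5 (30 mg/kg) animals.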

[7] = molecular target: Cytochrome P450 2C9 (Homo sapiens, UniProt P11712); assay: Inhibition of CYP2C9 (unknown origin); assay type: ADME
Sequence of Cytochrome P450 2C9 (P11712 whole entry): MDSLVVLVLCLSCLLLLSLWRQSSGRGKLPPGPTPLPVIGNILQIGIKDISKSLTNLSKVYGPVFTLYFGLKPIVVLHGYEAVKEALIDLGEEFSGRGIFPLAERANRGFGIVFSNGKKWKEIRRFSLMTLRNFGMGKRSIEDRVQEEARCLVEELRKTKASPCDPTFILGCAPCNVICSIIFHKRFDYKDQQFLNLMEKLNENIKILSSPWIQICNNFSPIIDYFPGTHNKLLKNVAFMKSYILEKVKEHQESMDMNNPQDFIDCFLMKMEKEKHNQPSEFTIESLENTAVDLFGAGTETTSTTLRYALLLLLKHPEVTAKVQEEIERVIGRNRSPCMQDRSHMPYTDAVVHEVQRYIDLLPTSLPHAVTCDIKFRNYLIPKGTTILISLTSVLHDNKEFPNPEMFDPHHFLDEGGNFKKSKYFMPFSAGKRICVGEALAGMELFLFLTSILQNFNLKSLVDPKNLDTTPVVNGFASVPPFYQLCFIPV

[8] = Drug level in plasma of CD rat at 3 mg/kg, po measured after 3 hrs; assay type: ADME, organism-based; in short: as §2
[9] = Apparent permeability of the compound; assay type: ADME; settings: not told
[10] = test system: Rattus norvegicus; assay: Reduction of Abeta42 protein level in CD rat at 3 to 30 mg/kg, po measured after 3 hrs relative to control; assay type: functional, organism-based; in short: as §1
[11] = Oral bioavailability CD rat at 2 mg/kg; assay type: ADME, organism-based; settings: in vivo
In short: (§3)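 Male CD rats, single 2 mg/kg oral dose. Plasma drug concentration-time profile used for AUC(0-∞), Cmax and oral bioavailability (F%). Values are the average of two experiments.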

[12] = molecular target: T1, Nuclear receptor subfamily 1 group I member 2 (Homo sapiens, UniProt O75469); assay: Inhibition of PXR (unknown origin); assay type: ADME
T1 sequence (O75469 whole entry): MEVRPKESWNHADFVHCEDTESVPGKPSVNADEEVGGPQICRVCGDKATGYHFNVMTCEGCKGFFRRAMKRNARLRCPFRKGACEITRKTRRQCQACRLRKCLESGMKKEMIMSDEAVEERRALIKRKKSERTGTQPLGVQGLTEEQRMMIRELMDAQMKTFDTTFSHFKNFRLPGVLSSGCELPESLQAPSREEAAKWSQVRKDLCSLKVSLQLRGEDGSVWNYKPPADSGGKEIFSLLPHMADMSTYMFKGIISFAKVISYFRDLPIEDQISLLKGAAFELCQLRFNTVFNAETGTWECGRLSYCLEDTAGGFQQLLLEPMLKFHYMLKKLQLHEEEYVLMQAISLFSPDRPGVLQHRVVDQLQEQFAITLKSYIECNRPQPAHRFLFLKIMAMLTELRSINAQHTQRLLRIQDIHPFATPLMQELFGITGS

[13] = Clearance in CD rat at 1 mg/kg, iv; assay type: ADME, organism-based; settings: in vivo
In short: (§4)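 Male CD rats, single 1 mg/kg intravenous dose. Clearance, steady-state volume of distribution and mean residence time taken from the plasma concentration-time data. Values are the average of two experiments.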

[14] = test system: Rattus norvegicus; assay: Reduction of Abeta42 protein level in CD rat at 10 mg/kg, po measured after 3 hrs relative to control; assay type: functional; design: scale not given: the % may be the effect or the level left; in short: as §1
[15] = Drug level in plasma of CD rat at 10 mg/kg, po measured after 3 hrs; assay type: ADME, organism-based; in short: as §2
[16] = molecular target: Cytochrome P450 2D6 (Homo sapiens, UniProt P10635); assay: Inhibition of CYP2D6 (unknown origin); assay type: ADME
Sequence of Cytochrome P450 2D6 (P10635 whole entry): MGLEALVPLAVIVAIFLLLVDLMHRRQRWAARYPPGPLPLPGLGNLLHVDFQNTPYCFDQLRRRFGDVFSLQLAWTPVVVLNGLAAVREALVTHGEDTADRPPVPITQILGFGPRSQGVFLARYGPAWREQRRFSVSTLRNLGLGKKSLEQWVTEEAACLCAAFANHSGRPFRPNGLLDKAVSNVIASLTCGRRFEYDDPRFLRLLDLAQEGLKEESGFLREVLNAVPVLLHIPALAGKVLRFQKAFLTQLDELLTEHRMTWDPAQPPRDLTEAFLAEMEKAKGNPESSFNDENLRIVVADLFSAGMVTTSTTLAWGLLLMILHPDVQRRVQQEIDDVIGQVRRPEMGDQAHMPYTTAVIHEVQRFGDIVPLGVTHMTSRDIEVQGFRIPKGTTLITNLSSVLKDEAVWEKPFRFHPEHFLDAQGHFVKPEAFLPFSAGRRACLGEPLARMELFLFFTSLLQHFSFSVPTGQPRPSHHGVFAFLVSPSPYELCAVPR

[17] = Drug level in plasma of CD rat at 30 mg/kg, po measured after 3 hrs; assay type: ADME, organism-based; in short: as §2
[18] = Cmax in CD rat at 2 mg/kg, po; assay type: ADME, organism-based; design: dose 2 mg/kg, route oral; settings: in vivo; in short: as §3
[19] = molecular target: Voltage-gated inwardly rectifying potassium channel KCNH2 (Homo sapiens, UniProt Q12809); assay: Inhibition of MK499 binding to human ERG
Sequence of Voltage-gated inwardly rectifying potassium channel KCNH2 (Q12809 whole entry): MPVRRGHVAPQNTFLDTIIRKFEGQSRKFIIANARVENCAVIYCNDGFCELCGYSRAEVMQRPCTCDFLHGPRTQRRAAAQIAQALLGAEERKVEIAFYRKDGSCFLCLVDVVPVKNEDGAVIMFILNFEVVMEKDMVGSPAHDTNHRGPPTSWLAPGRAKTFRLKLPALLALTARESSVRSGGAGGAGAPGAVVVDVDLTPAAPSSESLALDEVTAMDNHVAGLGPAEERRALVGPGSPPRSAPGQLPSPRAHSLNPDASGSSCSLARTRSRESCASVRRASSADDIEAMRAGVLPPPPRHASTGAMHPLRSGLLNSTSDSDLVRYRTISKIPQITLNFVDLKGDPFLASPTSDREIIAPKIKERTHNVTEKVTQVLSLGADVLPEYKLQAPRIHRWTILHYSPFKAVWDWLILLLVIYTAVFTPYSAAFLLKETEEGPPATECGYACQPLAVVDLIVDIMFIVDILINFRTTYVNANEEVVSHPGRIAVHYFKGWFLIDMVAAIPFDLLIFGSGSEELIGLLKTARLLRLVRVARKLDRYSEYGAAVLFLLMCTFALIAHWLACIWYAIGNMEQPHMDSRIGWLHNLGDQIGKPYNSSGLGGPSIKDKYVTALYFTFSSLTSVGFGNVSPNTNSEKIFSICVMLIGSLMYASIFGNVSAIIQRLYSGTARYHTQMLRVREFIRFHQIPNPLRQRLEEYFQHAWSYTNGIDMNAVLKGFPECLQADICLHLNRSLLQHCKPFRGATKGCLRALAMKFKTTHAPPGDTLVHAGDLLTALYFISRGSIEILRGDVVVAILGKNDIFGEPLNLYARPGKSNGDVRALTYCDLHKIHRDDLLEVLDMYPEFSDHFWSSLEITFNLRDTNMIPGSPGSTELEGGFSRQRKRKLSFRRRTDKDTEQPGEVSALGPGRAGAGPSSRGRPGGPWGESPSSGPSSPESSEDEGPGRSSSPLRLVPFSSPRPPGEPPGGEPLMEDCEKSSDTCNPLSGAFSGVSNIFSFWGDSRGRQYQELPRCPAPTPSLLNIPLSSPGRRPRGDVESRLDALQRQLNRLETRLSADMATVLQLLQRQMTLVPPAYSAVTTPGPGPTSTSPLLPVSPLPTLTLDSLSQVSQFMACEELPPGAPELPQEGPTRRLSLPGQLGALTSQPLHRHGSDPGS

[20] = test system: Rattus norvegicus; assay: Reduction of Abeta42 protein level in CD rat at 1 mg/kg, po measured after 3 hrs relative to control; assay type: functional, organism-based; in short: as §1
[21] = Protein binding in rat plasma; assay type: ADME, cell-free; settings: read-out: PPB (converted)
[22] = MRT in CD rat at 1 mg/kg, iv; assay type: ADME, organism-based; settings: in vivo; in short: as §4
[23] = test system: Rattus norvegicus; assay: Reduction of Abeta42 protein level in CD rat at 3 mg/kg, po measured after 3 hrs relative to control; assay type: functional; design: scale not given: the % may be the effect or the level left; in short: as §1
[24] = Drug level in brain of CD rat at 30 mg/kg, po measured after 3 hrs; assay type: ADME, organism-based; settings: read-out: Drug uptake; in short: as §2
[25] = Drug level in brain of CD rat at 3 mg/kg, po measured after 3 hrs; assay type: ADME, organism-based; settings: read-out: Drug uptake; in short: as §2
[26] = AUC (0 to infinity) in CD rat at 2 mg/kg, po; assay type: ADME, organism-based; design: dose 2 mg/kg, route oral, time infinity; settings: in vivo; in short: as §3
[27] = molecular target: Cytochrome P450 3A4 (Homo sapiens, UniProt P08684); assay: Inhibition of CYP3A4 (unknown origin); assay type: ADME
Sequence of Cytochrome P450 3A4 (P08684 whole entry): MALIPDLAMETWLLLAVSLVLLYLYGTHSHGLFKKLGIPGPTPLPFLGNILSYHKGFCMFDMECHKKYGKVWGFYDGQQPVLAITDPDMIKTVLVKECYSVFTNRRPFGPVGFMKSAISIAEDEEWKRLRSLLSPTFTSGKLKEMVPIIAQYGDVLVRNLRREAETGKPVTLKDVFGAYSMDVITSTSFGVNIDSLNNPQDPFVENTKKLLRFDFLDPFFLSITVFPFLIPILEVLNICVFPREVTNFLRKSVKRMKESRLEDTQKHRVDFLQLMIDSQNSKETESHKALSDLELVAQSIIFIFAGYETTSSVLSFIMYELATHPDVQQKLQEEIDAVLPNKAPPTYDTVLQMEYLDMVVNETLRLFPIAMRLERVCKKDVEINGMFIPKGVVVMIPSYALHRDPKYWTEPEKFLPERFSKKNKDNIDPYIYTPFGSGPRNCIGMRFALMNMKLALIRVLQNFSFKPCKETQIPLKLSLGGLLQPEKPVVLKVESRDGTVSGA

[28] = Volume of distribution at steady state in CD rat at 1 mg/kg, iv; assay type: ADME, organism-based; settings: in vivo, read-out: Vdss; in short: as §4

COc1cc(/C=C2\CCCN3C2=NO[C@H](c2cc(F)c(F)c(F)c2)[C@@H]3CO)ccc1-n1cnc(C)c1
IC50 [1]: 0.069 µM | IC50 [2]: 15 µM | Ratio IC50 [3]: 221

COc1cc(/C=C2\CCCN3C2=NO[C@H](c2cc(F)cc(F)c2)[C@@H]3C(C)C)ccc1-n1cnc(C)c1
IC50 [1]: 0.113 µM | IC50 [2]: 19 µM | Ratio IC50 [3]: 174

COc1cc(/C=C2\CCCN3C2=NOCC[C@@H]3c2cc(F)c(F)c(F)c2)ccc1-n1cnc(C)c1
IC50 [1]: 0.039 µM

COc1cc(/C=C2\CCCN3C2=NO[C@H](c2cc(F)cc(F)c2)[C@@H]3C)ccc1-n1cnc(C)c1
efflux ratio [4]: 2.46 | Activity [5]: 73% | concentration at 3 h [6]: 4.2 µM | IC50 [7]: 33 µM | concentration at 3 h [8]: 0.91 µM | Papp [9]: 17 ×10⁻⁶ cm/s | Activity [10]: Dose-dependent effect | bioavailability [11]: 79% | IC50 [12]: 15 µM | clearance [13]: 10 mL/min/kg | Activity [14]: 52% | concentration at 3 h [15]: 4.83 µM | IC50 [1]: 0.052 µM | IC50 [16]: 49 µM | concentration at 3 h [17]: 8.8 µM | Cmax [18]: 1.3 µM | IC50 [19]: 2.01 µM | Activity [20]: inactive | fraction unbound [21]: 0.005 | MRT [22]: 1.7 h | Activity [23]: 24% | concentration at 3 h [24]: 7.5 µM | concentration at 3 h [25]: 0.81 µM | AUC(0-inf) [26]: 8 µM·h | IC50 [2]: 12 µM | IC50 [27]: 16 µM | Ratio IC50 [3]: 248 | Vd [28]: 1.1 L/kg

COc1cc(C(=O)N2CCCC(Cc3ccc(F)cc3)C2)ccc1-n1cnc(C)c1 (stereo not given)
IC50 [1]: 1.55 µM

COc1cc(/C=C2\CCCN3C2=NO[C@H](c2cc(F)c(F)c(F)c2)[C@@H]3C)ccc1-n1cnc(C)c1
Activity [5]: 80% | IC50 [7]: 37 µM | Papp [9]: 14 ×10⁻⁶ cm/s | IC50 [12]: > 10 µM | IC50 [1]: 0.055 µM | IC50 [16]: 49 µM | concentration at 3 h [17]: 13.1 µM | IC50 [19]: 1.61 µM | concentration at 3 h [24]: 11.1 µM | IC50 [2]: > 20 µM | IC50 [27]: 29 µM | Ratio IC50 [3]: >367

COc1cc(/C=C2\CCCN3C2=NO[C@@H](c2cc(F)cc(F)c2)[C@@H]3C)ccc1-n1cnc(C)c1
IC50 [1]: 9.29 µM | IC50 [2]: > 20 µM

COc1cc(/C=C2\CCCN3C2=NOC[C@@H]3c2cc(F)c(F)c(F)c2)ccc1-n1cnc(C)c1
IC50 [1]: 0.037 µM

COc1cc(C2=NOCC3C(Oc4ccc(Cl)cc4C(F)(F)F)CCCN23)ccc1-n1cnc(C)c1 (stereo not given)
IC50 [1]: 0.015 µM

COc1cc(C2=CC3=NOC[C@H](c4cc(F)c(F)c(F)c4)N3CCC2)ccc1-n1cnc(C)c1
IC50 [7]: 8 µM | Papp [9]: 23 ×10⁻⁶ cm/s | IC50 [12]: > 15 µM | IC50 [1]: 0.143 µM | IC50 [16]: 8 µM | concentration at 3 h [17]: 1.4 µM | IC50 [19]: 2.61 µM | concentration at 3 h [24]: 1.3 µM | IC50 [2]: 16 µM | IC50 [27]: 30 µM

CCC(NC(=O)/C=C/c1ccc(-n2cnc(C)c2)c(OC)c1)c1ccc(F)cc1 (stereo not given)
IC50 [1]: 0.462 µM

COc1cc(C2=CC3=NOC(CO)(c4ccc(F)cc4)N3CCO2)ccc1-n1cnc(C)c1 (stereo not given)
IC50 [1]: 0.512 µM

COc1cc(/C=C2\CCCN3C2=NO[C@]3(CO)c2ccc(F)cc2)ccc1-n1cnc(C)c1
IC50 [1]: 0.029 µM

COc1cc(/C=C2\CCCN3C2=NOC[C@@H]3c2ccc(F)cc2)ccc1-n1cnc(C)c1
IC50 [1]: 0.033 µM

COc1cc(/C=C2\CCCN3CC(c4cc(F)c(F)c(F)c4)ON=C23)ccc1-n1cnc(C)c1 (stereo not given)
IC50 [1]: 0.048 µM

COc1cc(-c2nnc3n2CCCN3C(C)c2cc(F)c(F)c(F)c2)ccc1-n1cnc(C)c1 (stereo not given)
IC50 [1]: 0.116 µM

COc1cc(C2=NOCC3C(Oc4cc(F)cc(F)c4)CCCN23)ccc1-n1cnc(C)c1 (stereo not given)
IC50 [1]: 0.4 µM

COc1cc(C2=CC3=NO[C@H](c4cc(F)c(F)c(F)c4)CN3CCC2)ccc1-n1cnc(C)c1
Activity [5]: 52% | IC50 [7]: 18 µM | Papp [9]: 22 ×10⁻⁶ cm/s | IC50 [12]: > 30 µM | IC50 [1]: 0.107 µM | IC50 [16]: 48 µM | concentration at 3 h [17]: 14.2 µM | IC50 [19]: 3.35 µM | concentration at 3 h [24]: 2.1 µM | IC50 [2]: 14 µM | IC50 [27]: 34 µM

From ChEMBL document CHEMBL4627416, “Generation of Leads for γ-Secretase Modulation” (J Med Chem, 2020)
